From ChEMBL document CHEMBL1123954, “Synthesis and antitumor activity of analogues of ifosfamide modified in the N-(2-chloroethyl) group” (J Med Chem, 1988)

Assays:
Mus musculus [1] = experiment: Percentage increase in life span of L1210 leukemia implanted mice at a dose of 30-180 mg/kg; value range is 0-12; assay type: functional
Method in brief: (§1)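 Female CD2F1 mice, 10–12 weeks old, inoculated ip on day 0 with 10⁵ L1210 leukemia cells. Test agent dissolved in sterile saline immediately before use and given as a single ip dose on day 1 at 0.01 mL/g body weight. Groups of 6–8 treated and 18–24 control mice, following NCI screening protocol. Read-out is % increase in life span, with survivors noted at day 60.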

Mus musculus [2] = experiment: Percentage increase in life span of L1210 leukemia implanted mice at a dose of 30-180 mg/kg; assay type: functional; method in brief: as §1
Mus musculus [3] = experiment: Percentage increase in life span of L1210 leukemia implanted mice at a dose of 200 mg/kg; assay type: functional; method in brief: as §1
Mus musculus [4] = experiment: Percentage increase in life span of L1210 leukemia implanted mice at a dose of 100 mg/kg; assay type: functional; method in brief: as §1
Mus musculus [5] = experiment: Percentage increase in life span of L1210 leukemia implanted mice at a dose of 15-60 mg/kg; assay type: functional; method in brief: as §1
Mus musculus [6] = species on record: Mus musculus; experiment: Effective dose that causes 50% increase in life span of mice; assay type: functional
Method in brief: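 In L1210-bearing mice, ip dosing was run on day 1 across 4–6 dose levels giving 15–100% ILS, with six mice per dose. ED50 (dose giving 50% ILS) was obtained per experiment by linear regression of dose against %ILS. Values are reported as mean ± SD over the number of experiments.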

Mus musculus [7] = experiment: Percentage increase in life span of L1210 leukemia implanted mice at a dose of 300 mg/kg; assay type: functional; method in brief: as §1
Mus musculus [8] = experiment: Percentage increase in life span of L1210 leukemia implanted mice at a dose of 400 mg/kg; assay type: functional; method in brief: as §1
Mus musculus [9] = experiment: Percentage increase in life span of L1210 leukemia implanted mice at a dose of 60 mg/kg; assay type: functional; method in brief: as §1
Mus musculus [10] = experiment: Percentage increase in life span of L1210 leukemia implanted mice at a dose of 80 mg/kg; assay type: functional; method in brief: as §1
Mus musculus [11] = experiment: Percentage increase in life span of L1210 leukemia implanted mice at a dose of […] 50 mg/kg; assay type: functional; method in brief: as §1
Mus musculus [12] = experiment: Percentage increase in life span of L1210 leukemia implanted mice at a dose of 150 mg/kg; assay type: functional; method in brief: as §1
[13] = Lethal dose to kill 50% of the mice after single ip injection to healthy female CD2F1 mice; assay type: toxicity, organism-based; settings: CD2F1, mouse, in vivo
Method in brief: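 Healthy female CD2F1 mice received a single ip injection at 5–6 dose levels spanning 0–100% mortality, with 10 or 15 animals per group. Deaths were followed for 21 days. LD50 and 95% confidence limits were calculated by probit analysis.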

Mus musculus [14] = experiment: Percentage increase in life span of L1210 leukemia implanted mice at a dose of 120 mg/kg; assay type: functional; method in brief: as §1
Mus musculus [15] = experiment: Percentage increase in life span of L1210 leukemia implanted mice at a dose of 500 mg/kg; assay type: functional; method in brief: as §1
Mus musculus [16] = experiment: Percentage increase in life span of L1210 leukemia implanted mice at a dose of 180 mg/kg; assay type: functional; method in brief: as §1
Mus musculus [17] = experiment: Percentage increase in life span of L1210 leukemia implanted mice at a dose of 600 mg/kg; assay type: functional; method in brief: as §1

Structure (SMILES)	ILS at 200 mg/kg (Mus musculus [3]) [%]	ILS at 100 mg/kg (Mus musculus [4]) [%]	ED50 (Mus musculus [6]) [mg/kg]	ILS at 300 mg/kg (Mus musculus [7]) [%]	ILS at 400 mg/kg (Mus musculus [8]) [%]	ILS at 150 mg/kg (Mus musculus [12]) [%]	LD50 [13] [mg/kg]	ILS at 120 mg/kg (Mus musculus [14]) [%]	further results
O=P(OCCNP1(=O)OCCCN1CCCl)(OCc1ccccc1)OCc1ccccc1 (stereo not given)									ILS (Mus musculus [1]): 0%
CC(=O)OCCNP1(=O)OCCCN1CCCl (stereo not given)									ILS (Mus musculus [2]): 13%
CCOP(=O)(OCC)OCCNP1(=O)OCCCN1CCCl (stereo not given)									ILS (Mus musculus [1]): 0%
O=P1(NCCF)OCCCN1CCCl (stereo not given)	-40	-40							ILS (Mus musculus [5]): 10%
O=P1(NCCBr)OCCCN1CCCl (stereo not given)	> 550	> 430	36.2	> 550	500	> 550	470		ILS at 60 mg/kg (Mus musculus [9]): 88%; ILS at 80 mg/kg (Mus musculus [10]): 110%; ILS at 50 mg/kg (Mus musculus [11]): 74%
O=P1(N(CCCl)CCCl)NCCCO1 (stereo not given) [CYCLOPHOSPHAMIDE ANHYDROUS]	> 550		90.6	> 550	> 425	89	445	86	
Cc1ccc(S(=O)(=O)OCCNP2(=O)OCCCN2CCCl)cc1 (stereo not given)									ILS (Mus musculus [2]): 13%
O=[P@]1(NCCBr)OCCCN1CCCl	> 550		66.2	> 550	> 550	> 500	541	114	ILS at 500 mg/kg (Mus musculus [15]): 206%
O=P1(NCCCl)OCCCN1CCCl (stereo not given) [IFOSFAMIDE]	> 350		88.6	> 400	> 500	123	679	74	ILS at 180 mg/kg (Mus musculus [16]): > 250%; ILS at 500 mg/kg (Mus musculus [15]): > 500%; ILS at 600 mg/kg (Mus musculus [17]): > 480%
O=[P@@]1(NCCBr)OCCCN1CCCl	> 550	> 550	27.7	> 350	62	> 550	368		ILS at 60 mg/kg (Mus musculus [9]): 140%
